Results as given in PMC3032767 (Journal of cellular physiology, 2008).
pIC50: −log10 of the molar value. Where two headings read alike, the source gives them in different places.

Assays:
Fgr = Fgr (Homo sapiens, UniProt P09769); assay: Kinase inhibition assay; type: biochemical
In short: (§1)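 Kinase activity was measured by commercial services. IC50 is the mean of 3 independent experiments.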

[1] = Pharmacokinetics after topical dosing in mice; type: in vivo, C57BL/6 mice; conditions: for Plasma concentration (below level of detection): mouse, topical 1% TG100801, all time points, analyte = labelled compound
FGFR1 = FGFR1 (Homo sapiens, UniProt P11362); assay: Kinase inhibition assay; type: biochemical
In short: as §1

[2] = system: VEGF-induced phosphorylation of extracellular signal-regulated kinase (ERK); assay: Western blot of VEGF-induced signaling in microvascular EC; type: cell-based, human; conditions: 1 µM for 1 hr, then rhVEGF 50 ng/ml 10 min
In short: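 Endothelial cells were held overnight in serum- and growth factor-free medium before test compound exposure. After 10 min rhVEGF, cells were lysed and blotted for phosphorylated Erk1/2, with total STAT3 as loading control. Comparison groups were no-VEGF and VEGF-only cultures.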

[3] = system: laser-induced choroidal neovascularization (CNV); assay: Mouse model of laser-induced CNV; type: in vivo, C57BL/6 mice; conditions: 14 days
Fyn = Fyn (Homo sapiens, UniProt P06241); assay: Kinase inhibition assay; type: biochemical
In short: as §1

Hck = Hck (Homo sapiens, UniProt P08631); assay: Kinase inhibition assay; type: biochemical
In short: as §1

Src = Src (Homo sapiens, UniProt P12931); assay: Kinase inhibition assay; type: biochemical
Lck = Lck (Homo sapiens, UniProt P06239); assay: Kinase inhibition assay; type: biochemical
[4] = Oral and intravenous administration, systemic exposure; type: in vivo; conditions: data not shown; for Oral bioavailability: oral administration
PDGFRβ = PDGFRβ (Homo sapiens, UniProt P09619); assay: Kinase inhibition assay; type: biochemical
In short: as §1

[5] = Body weight and tolerability in the mouse CNV study; type: in vivo; conditions: 14 days
[6] = system: human retinal microvascular EC; assay: Endothelial cell proliferation assay; type: cell-based; conditions: 48 hr; 10% FBS, 50 ng/mL rhVEGF; mean ± SEM, N= 3
In short: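 Human retinal microvascular EC were grown 48 hr with test compound (2 nM–5 µM) or DMSO vehicle in medium containing 10% FBS, 50 µg/mL heparin and 50 ng/mL rhVEGF. Cell number was read by XTT assay.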

Lyn = Lyn (Homo sapiens, UniProt P07948); assay: Kinase inhibition assay; type: biochemical
In short: as §1

[7] = Ocular tissue levels after i.p. dosing in mice; type: in vivo, C57BL/6 mice; conditions: C57BL/6, mouse, ip, 5 mg/kg
In short: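 C57BL/6 mice (15–20 g) got 5 mg/kg test compound i.p. twice daily for 4 days, then a single dose on Day 5. Eyes were taken 5 hr later, dissected into retina and sclera/choroid eye cups, and pooled (N=2–4). Tissue was homogenized in RIPA, extracted with acetonitrile containing internal standards and quantified by LC/MS/MS against standards made in naive tissue.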

Yes = Yes (Homo sapiens, UniProt P07947); assay: Kinase inhibition assay; type: biochemical
In short: as §1

VEGFR2 = VEGFR2 (Homo sapiens, UniProt P35968); assay: Kinase inhibition assay; type: biochemical
In short: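 Kinase inhibition was run by commercial services, with the test compound supplied as a DMSO stock. IC50 is the mean from 3 independent experiments.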

FGFR2 = FGFR2 (Homo sapiens, UniProt P21802); assay: Kinase inhibition assay; type: biochemical
In short: as §1

VEGFR1 = VEGFR1 (Homo sapiens, UniProt P17948); assay: Kinase inhibition assay; type: biochemical
In short: as §1

[8] = Ocular distribution of 14C-TG100801; type: in vivo, Dutch-Belted rabbit; conditions: rabbit, 30 min after single 40 µL topical 1% TG100801 containing 14C-TG100801, left eye; liquid scintillation counter
In short: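 A single male Dutch-Belted rabbit (2.1 kg) received 25 µCi of 14C label in the dose. The label sits on a position kept after prodrug conversion, so counts cover prodrug plus active drug. About 30 mL blood was taken 30 min post-instillation. Blood and plasma were counted directly by liquid scintillation.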

[9] = system: retinal edema after retinal vein thrombosis; type: in vivo, Long Evans rats
In short: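 Long Evans rats (250–275 g) got i.v. Rose Bengal (20 mg/kg), then laser thrombosis of one vein in the right eye. Both eyes received 10 µL test prodrug (0.3–1%) or vehicle, 5 doses over 3 days. Edema Index = (right AUC − left AUC)/left AUC. Scoring was blinded, n=9–11.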

kinase = assay: Anti-kinase activity of the prodrug; type: biochemical; conditions: data not shown
[10] = Ocular safety assessment in rabbits; type: in vivo, Dutch Belted rabbits; conditions: rabbit, 1% topical four times per day for 28 days
In short: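 Dutch Belted rabbits (1.7–2.2 kg) had baseline gross and slit lamp exams. Each eye then received 40 µL of 1% test prodrug or vehicle topically four times daily for 28 days. Gross exams were done daily and slit lamp exams weekly. On Day 29, final exams and ERGs were done, then eyes were taken for histopathology.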

[11] = system: retinal edema after retinal vein thrombosis; assay: Rat model of retinal vein occlusion, retinal thickness by OCT; type: in vivo, Long Evans rats; conditions: topical 1% TG100801
In short: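 The same Rose Bengal/laser vein-occlusion protocol and 5-dose topical schedule were used, with 1% test prodrug or vehicle; naive eyes served as comparators. Under ketamine/xylazine, vertical OCT scans covered 5 mm from the optic disc edge. Thickness was calculated at 6 evenly spaced points, and retinal area was derived. Assessment was blinded, n=17–21.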

[12] = system: retinal and choroidal neovascularization; conditions: topical administration to the eye; ref Takahashi et al., 2003; cited from earlier work
[13] = system: subfoveal choroidal neovascularization (CNV) due to AMD; conditions: intraocular injections every 6 weeks; ref Gragoudas et al., 2004; cited from earlier work

Sequence of VEGFR2 (P35968 20-1356, species assumed): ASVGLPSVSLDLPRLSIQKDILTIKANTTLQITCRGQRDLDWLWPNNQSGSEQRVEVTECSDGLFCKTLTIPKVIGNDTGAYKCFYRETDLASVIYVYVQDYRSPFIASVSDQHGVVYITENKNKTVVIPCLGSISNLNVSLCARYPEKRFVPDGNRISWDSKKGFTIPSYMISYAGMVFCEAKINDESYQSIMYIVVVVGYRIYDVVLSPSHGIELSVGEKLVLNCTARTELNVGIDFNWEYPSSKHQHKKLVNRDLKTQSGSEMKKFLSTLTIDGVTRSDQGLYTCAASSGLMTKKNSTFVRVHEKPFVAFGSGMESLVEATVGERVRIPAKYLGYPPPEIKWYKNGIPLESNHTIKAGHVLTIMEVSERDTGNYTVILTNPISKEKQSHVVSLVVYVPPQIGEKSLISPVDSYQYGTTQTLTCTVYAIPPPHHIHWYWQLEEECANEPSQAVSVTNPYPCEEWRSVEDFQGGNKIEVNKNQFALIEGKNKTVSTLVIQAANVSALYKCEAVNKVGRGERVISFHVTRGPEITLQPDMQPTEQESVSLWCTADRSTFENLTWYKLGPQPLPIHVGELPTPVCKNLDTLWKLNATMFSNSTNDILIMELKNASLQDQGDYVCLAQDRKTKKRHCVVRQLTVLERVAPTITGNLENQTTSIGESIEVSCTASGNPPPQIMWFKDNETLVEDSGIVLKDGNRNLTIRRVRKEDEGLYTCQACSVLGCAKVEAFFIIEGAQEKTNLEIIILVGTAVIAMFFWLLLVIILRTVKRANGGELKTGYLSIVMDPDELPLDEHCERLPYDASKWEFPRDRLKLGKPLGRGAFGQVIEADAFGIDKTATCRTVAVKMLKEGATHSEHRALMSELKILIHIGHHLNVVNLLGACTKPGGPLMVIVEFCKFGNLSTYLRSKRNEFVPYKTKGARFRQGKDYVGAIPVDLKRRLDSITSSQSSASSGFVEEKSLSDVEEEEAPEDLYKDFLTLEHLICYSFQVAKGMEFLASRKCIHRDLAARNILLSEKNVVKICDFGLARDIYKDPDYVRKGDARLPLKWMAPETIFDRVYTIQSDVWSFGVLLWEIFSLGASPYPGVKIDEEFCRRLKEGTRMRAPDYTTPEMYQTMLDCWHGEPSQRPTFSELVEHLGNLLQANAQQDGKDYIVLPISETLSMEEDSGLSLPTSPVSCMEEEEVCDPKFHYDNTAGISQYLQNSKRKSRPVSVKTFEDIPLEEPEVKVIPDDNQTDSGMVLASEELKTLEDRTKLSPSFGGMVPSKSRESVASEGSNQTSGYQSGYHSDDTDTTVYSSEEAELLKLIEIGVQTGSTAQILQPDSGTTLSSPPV
Sequence of VEGFR1 (P17948 27-1338, species assumed): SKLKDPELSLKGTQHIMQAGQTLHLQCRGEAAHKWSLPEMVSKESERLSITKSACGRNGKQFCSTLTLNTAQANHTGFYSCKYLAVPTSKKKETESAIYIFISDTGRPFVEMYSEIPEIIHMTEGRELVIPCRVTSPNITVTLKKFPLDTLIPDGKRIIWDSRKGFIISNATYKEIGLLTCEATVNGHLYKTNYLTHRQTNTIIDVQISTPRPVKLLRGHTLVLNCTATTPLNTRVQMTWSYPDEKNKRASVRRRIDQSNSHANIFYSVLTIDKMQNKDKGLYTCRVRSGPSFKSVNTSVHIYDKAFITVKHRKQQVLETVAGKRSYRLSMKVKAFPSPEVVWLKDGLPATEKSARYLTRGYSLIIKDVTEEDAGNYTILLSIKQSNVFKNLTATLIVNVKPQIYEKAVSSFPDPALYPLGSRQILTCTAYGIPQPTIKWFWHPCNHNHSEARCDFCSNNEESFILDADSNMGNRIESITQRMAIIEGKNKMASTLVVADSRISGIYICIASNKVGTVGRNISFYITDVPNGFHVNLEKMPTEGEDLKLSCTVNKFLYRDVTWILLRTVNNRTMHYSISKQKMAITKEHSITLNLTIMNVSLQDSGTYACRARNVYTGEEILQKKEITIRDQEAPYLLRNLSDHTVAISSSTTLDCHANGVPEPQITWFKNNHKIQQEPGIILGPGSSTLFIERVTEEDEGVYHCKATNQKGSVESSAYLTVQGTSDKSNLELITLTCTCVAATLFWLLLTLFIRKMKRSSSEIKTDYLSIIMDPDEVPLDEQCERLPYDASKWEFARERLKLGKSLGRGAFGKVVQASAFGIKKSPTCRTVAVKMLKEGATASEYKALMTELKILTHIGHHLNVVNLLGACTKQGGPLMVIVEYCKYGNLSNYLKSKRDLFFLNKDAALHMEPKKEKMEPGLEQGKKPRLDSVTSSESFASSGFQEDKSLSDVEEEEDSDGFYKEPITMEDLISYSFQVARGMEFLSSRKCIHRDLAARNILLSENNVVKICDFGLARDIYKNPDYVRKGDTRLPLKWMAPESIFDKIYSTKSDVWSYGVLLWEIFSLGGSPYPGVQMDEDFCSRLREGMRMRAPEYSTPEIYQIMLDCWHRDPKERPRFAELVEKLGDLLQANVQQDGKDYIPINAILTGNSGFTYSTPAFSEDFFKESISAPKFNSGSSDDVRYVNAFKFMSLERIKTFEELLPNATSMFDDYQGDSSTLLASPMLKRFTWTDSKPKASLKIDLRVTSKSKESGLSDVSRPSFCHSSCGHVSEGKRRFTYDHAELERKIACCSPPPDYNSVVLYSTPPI
Sequence of Src (P12931 whole entry, species assumed): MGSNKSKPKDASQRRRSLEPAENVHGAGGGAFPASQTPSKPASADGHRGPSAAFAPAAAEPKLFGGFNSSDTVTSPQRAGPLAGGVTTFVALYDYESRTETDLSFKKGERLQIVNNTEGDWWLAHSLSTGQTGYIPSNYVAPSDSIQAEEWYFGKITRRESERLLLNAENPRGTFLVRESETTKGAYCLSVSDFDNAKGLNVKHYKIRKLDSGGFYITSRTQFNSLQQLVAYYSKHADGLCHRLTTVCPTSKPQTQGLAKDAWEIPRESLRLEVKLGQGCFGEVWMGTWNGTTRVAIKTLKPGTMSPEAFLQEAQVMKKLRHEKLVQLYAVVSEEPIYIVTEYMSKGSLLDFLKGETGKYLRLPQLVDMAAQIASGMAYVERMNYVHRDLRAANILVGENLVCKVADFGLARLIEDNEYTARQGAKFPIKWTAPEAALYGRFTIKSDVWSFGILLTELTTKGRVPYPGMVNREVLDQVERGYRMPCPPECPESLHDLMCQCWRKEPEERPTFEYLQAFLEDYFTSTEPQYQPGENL
Sequence of Yes (P07947 whole entry, species assumed): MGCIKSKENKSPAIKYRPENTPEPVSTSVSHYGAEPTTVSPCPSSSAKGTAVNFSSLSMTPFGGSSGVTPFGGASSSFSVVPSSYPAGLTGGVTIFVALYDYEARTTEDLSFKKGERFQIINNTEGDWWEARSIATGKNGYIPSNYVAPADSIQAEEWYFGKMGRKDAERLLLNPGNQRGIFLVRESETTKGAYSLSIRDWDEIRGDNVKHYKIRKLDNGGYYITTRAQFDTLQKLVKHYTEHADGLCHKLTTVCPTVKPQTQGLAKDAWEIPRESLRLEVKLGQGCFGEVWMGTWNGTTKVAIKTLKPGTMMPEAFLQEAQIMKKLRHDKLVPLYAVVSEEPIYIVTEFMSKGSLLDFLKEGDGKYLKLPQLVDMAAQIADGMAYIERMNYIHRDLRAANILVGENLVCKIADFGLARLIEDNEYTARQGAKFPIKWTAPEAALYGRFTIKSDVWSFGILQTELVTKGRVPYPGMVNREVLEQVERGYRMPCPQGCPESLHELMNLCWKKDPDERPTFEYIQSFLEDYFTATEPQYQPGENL
Sequence of Lck (P06239 whole entry, species assumed): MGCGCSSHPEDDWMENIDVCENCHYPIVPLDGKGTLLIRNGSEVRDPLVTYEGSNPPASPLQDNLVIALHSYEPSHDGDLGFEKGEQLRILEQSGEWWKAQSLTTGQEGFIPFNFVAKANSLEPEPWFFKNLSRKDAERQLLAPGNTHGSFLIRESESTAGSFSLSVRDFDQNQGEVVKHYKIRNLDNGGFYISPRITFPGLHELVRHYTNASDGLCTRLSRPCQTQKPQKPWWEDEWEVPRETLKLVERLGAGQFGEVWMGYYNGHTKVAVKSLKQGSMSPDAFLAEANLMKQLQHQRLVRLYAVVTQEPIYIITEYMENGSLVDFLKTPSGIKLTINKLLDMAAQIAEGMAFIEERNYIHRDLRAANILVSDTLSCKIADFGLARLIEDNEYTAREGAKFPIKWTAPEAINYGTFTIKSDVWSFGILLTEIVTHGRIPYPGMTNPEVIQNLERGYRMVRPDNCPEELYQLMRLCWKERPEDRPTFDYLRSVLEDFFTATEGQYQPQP
Sequence of FGFR2 (P21802 22-821, species assumed): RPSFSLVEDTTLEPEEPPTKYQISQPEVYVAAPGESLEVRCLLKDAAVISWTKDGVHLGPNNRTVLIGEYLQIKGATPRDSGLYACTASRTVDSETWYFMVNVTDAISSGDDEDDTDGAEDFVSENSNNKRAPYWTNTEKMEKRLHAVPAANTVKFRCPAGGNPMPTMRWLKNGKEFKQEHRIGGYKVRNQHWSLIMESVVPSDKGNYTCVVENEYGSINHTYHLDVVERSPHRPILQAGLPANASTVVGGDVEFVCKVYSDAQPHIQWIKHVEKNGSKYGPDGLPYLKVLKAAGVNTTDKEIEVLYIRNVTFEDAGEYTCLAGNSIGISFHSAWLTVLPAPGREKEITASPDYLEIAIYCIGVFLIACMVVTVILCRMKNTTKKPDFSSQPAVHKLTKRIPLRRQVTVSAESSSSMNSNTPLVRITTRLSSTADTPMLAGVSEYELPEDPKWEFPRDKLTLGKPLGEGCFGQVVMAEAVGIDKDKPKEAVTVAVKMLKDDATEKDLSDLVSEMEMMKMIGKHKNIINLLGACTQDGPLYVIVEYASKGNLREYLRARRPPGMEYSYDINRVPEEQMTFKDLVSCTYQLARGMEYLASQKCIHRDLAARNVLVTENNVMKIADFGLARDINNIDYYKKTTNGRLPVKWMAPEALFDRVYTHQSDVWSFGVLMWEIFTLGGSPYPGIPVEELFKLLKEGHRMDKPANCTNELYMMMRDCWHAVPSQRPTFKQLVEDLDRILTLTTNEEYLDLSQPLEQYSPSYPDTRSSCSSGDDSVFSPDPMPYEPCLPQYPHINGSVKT

## Cc1cc(-c2cc(O)ccc2Cl)cc2nnc(Nc3ccc(OCCN4CCCC4)cc3)nc12 [TG100572, 4-chloro-3-(5-methyl-3-{[4-(2-pyrrolidin-1-ylethoxy)phenyl]amino}-1,2,4-benzotriazin-7-yl)phenol]
Fgr
  pIC50: 8.30
[1]; C57BL/6, mouse, posterior eyecup (sclera/choroid/retina), topical or ocular, 1 %
  AUC(0-t): 6.8 µM·h
[1]; C57BL/6, mouse, sclera/choroid, topical or ocular, 1 %
  Tmax: 1 h
[1]
  Plasma concentration (below level of detection): < 2 nM
FGFR1
  pIC50: 8.70
[2]
  VEGF-induced phosphorylation of ERK: blocked VEGF-induced phosphorylation of extracellular signal-regulated kinase (ERK)
[3]; TG100572 5 mg/kg i.p. daily, P< 0.001
  Reduction of CNV area compared to vehicle: 40%
Fyn
  pIC50: 9.30
Hck
  pIC50: 8.22
Src
  pIC50: 9.00
Lck
  pIC50: 10.00
[4]
  Clearance after intravenous administration: rapidly cleared
  Oral bioavailability: oral administration does not result in detectable levels in the circulation
PDGFRβ
  pIC50: 7.89
[5]; TG100572 5 mg/kg i.p. daily, vehicle gained 1%, P= 0.006
  Body weight loss over the study: 11%
[6]
  ED50, inhibition of vascular endothelial cell proliferation: 610 ± 71 nM
Lyn
  pIC50: 9.40
[7]; choroid/sclera
  concentration at 5 h: 9 µM
[7]; retina
  concentration at 5 h: 0.818 µM
Yes
  pIC50: 9.70
VEGFR2
  pIC50: 8.15
FGFR2
  pIC50: 7.80
VEGFR1
  pIC50: 8.70

## Cc1cc(-c2cc(OC(=O)c3ccccc3)ccc2Cl)cc2nnc(Nc3ccc(OCCN4CCCC4)cc3)nc12 [TG100801, 4-chloro-3-(5-methyl-3-{[4-(2-pyrrolidin-1-ylethoxy)phenyl]amino}-1,2,4-benzotriazin-7-yl)phenyl benzoate]
[1]
  Plasma concentration (below level of detection): < 2 nM
[3]; topical 1% TG100801 twice a day, P= 0.036
  Reduction of CNV area relative to vehicle: 58%
[8]
  Radioactivity in plasma samples: absence of detectable radioactivity
[4]
  Clearance after intravenous administration: rapidly cleared
  Oral bioavailability: oral administration does not result in detectable levels in the circulation
[9]; topical 0.3% TG100801, 5 applications over 3 days, P= 0.002
  Reduction in edema (Edema Index, fluorescein leakage) vs vehicle: 47%
[9]; topical 1% TG100801, 5 applications over 3 days, P = 0.039
  Reduction in edema (Edema Index, fluorescein leakage) vs vehicle: 32%
kinase
  Anti-kinase activity: does not display meaningful anti-kinase activity
[10]
  Daily gross exams and weekly slit lamp exams: did not detect ocular changes beyond baseline responses
  Electroretinograms (ERG) pre- and post-study: no meaningful changes
  Ocular histopathology at study end: normal ocular histology
  Ocular tolerability, overall judgement: well-tolerated
[10]; data not shown
  Body weight during the study: did not lose weight
[5]; mouse, topical 0.6% and 1% twice a day
  Ocular tolerability by slit lamp examination: well tolerated with no signs of irritation, inflammation, or other ocular toxicity
[11]; thrombosed eyes, naive 203 ± 2, vehicle 327 ± 23
  Average retinal area in the region encompassed by the OCT scans: 257 ± 13 µm^2
[11]; 5 out of 6 points, P< 0.05
  Reduction of retinal thickness vs vehicle at points along 5 mm OCT scans: 15–26%
[11]; P= 0.013
  Reduction of average retinal area vs vehicle-treated group: 21%

## NC(=O)Cc1cccc(C(=O)c2ccccc2)c1N [nepafenac]
[12]
  Effect on retinal and choroidal neovascularization: inhibits retinal and choroidal neovascularization

## pegaptanib
[13]
  Severe vision loss over 1 year: reduction in severe vision loss
